# Measurements published in ChEMBL document CHEMBL2311513, “Fragment growing and linking lead to novel nanomolar lactate dehydrogenase inhibitors” (J Med Chem, 2013).
# Calls of active or inactive are those of the source. The rule behind the calls is not given here.
# What was measured:
# [1] = molecular target: T1, L-lactate dehydrogenase A chain (Homo sapiens, UniProt P00338); test: Inhibition of LDH-A in human Ramos cells assessed as cellular lactate level at 200 uM after 1 hr; format: cell-based
# Outline: (§1)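 Supernatant sampled after 1 and 4 h. Extracellular lactate measured by a two-step lactate assay, both times within the linear range. Lactate expressed relative to vehicle, from a representative experiment.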
# [2] = molecular target: T1, L-lactate dehydrogenase A chain; test: Inhibition of LDH-A (unknown origin) by enzyme assay
# [3] = molecular target: T1, L-lactate dehydrogenase A chain; test: Inhibition of LDH-A in human Ramos cells assessed as cellular lactate level at 200 uM after 4 hrs; format: cell-based; outline: as §1
# [4] = molecular target: T1, L-lactate dehydrogenase A chain; test: Binding affinity to human LDH-A by surface plasmon resonance analysis
# Outline: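 Human LDH-A amine-coupled to a CM5 chip (~13000 RU), carbonic anhydrase II as reference surface. Running buffer 10 mM HEPES, 150 mM NaCl, 3% DMSO. Compounds injected as 2-fold dilution series, top 1 mM, at 20 °C. Equilibrium and kinetic responses fitted to a 1:1 binding model to give Kd.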
# [5] = molecular target: T1, L-lactate dehydrogenase A chain; test: Inhibition of LDH-A (unknown origin) up to 1 mM in presence of 0.1% Triton
# [6] = molecular target: T1, L-lactate dehydrogenase A chain; test: Inhibition of LDH-A (unknown origin) in absence of 0.1% Triton
# [7] = molecular target: T1, L-lactate dehydrogenase A chain; test: Inhibition of LDH-A (unknown origin) in presence of 0.1% Triton
IC50 [2],Kd [4],also measured,SMILES
> 10000 µM,–,inhibition [1]: inactive; inhibition [3]: inactive,COC(=O)c1ccc(SCC(=O)Nc2cc(Cl)c(OC[C@@H](O)[C@@H](O)[C@H](O)[C@H](O)CNc3cc(F)cc(-c4ccc(C(=O)OC)cn4)c3)cc2OC)nc1
2200 µM,1300 µM,–,O=C(O)COc1cc(F)cc(-c2ccc(C(=O)O)cn2)c1
13 µM,2.95 µM,lactate level (% of vehicle) [1]: 17%; lactate level (% of vehicle) [3]: 35%,COc1cc(OC[C@@H](O)[C@@H](O)[C@H](O)[C@H](O)CNc2cc(F)cc(-c3ccccn3)c2)c(Cl)cc1NC(=O)CSc1ccc(C(=O)O)cn1
–,–,inhibition [5]: inactive,O=C(CCCCN1C(=O)/C(=C/c2ccc(O)c(O)c2)SC1=S)NCc1ccc(Cl)c(Cl)c1
1300 µM,–,–,Nc1cc(F)cc(-c2ccc(C(=O)O)cn2)c1
–,–,inhibition [5]: inactive,O=C(O)CN1C(=O)/C(=C/c2ccc(O)c(O)c2)SC1=S
0.44 µM,0.068 µM,IC50 [6]: 0.22 µM; IC50 [7]: 0.325 µM,COc1cc(OC[C@@H](O)[C@@H](O)[C@H](O)[C@H](O)COc2cc(F)cc(-c3ccc(C(=O)O)cn3)c2)c(Cl)cc1NC(=O)CSc1ccc(C(=O)O)cn1
2.4 µM,0.222 µM,lactate level (% of vehicle) [1]: 21%; lactate level (% of vehicle) [3]: 61%,COc1cc(OC[C@@H](O)[C@@H](O)[C@H](O)[C@H](O)CNc2cc(F)cc(-c3ccc(C(=O)O)cn3)c2)c(Cl)cc1NC(=O)CSc1ccccn1
> 2000 µM,2300 µM,–,O=C(O)c1ccc(-c2ccccc2)nc1
0.12 µM,0.019 µM,lactate level (% of vehicle) [1]: 56%; lactate level (% of vehicle) [3]: 68%,COc1cc(OC[C@@H](O)[C@@H](O)[C@H](O)[C@H](O)CNc2cc(F)cc(-c3ccc(C(=O)O)cn3)c2)c(Cl)cc1NC(=O)CSc1ccc(C(=O)O)cn1
59 µM,0.85 µM,–,COc1cc(OCCCOCCCOc2cc(F)cc(-c3ccc(C(=O)O)cn3)c2)c(Cl)cc1NC(=O)CSc1ccc(C(=O)O)cn1
770 µM,137 µM,–,COc1ccc(Cl)cc1NC(=O)CSc1ccc(C(=O)O)cn1
342 µM,360 µM,–,COc1cc(OCC(O)CO)c(Cl)cc1NC(=O)CSc1ccc(C(=O)O)cn1 (stereo unspecified)
2.4 µM,0.175 µM,–,COc1cc(OCCCNC(=O)COc2cc(F)cc(-c3ccc(C(=O)O)cn3)c2)c(Cl)cc1NC(=O)CSc1ccc(C(=O)O)cn1
15.2 µM,12 µM,–,COc1cc(OC[C@H](O)[C@H](O)[C@@H](O)[C@@H](O)COc2cc(F)cc(-c3ccc(C(=O)O)cn3)c2)c(Cl)cc1NC(=O)CSc1ccc(C(=O)O)cn1
